From ChEMBL document CHEMBL1143914, “Synthesis and cytotoxic activity of diosgenyl saponin analogues” (Bioorg Med Chem, 2008)
Active and inactive are the calls of the source. No cut-off for these calls is given here.

Key:
Type in all cases: functional, cell-based
[1] = system: SK-N-SH; assay: Cytotoxicity against human SK-N-SH cells after 72 hrs by MTT assay
Method in brief: (§1)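 Cells grown in DMEM with 10% FBS at 37 °C, 5% CO2. 2000 cells per well in 96-well plates, allowed to adhere. Compounds were dissolved in DMSO, diluted in medium and added at 0–30 µM, 8 wells per concentration, for 72 h. MTT at 0.5 mg/mL for 4 h, then DMSO solubilization and absorbance at 490 nm. IC50 from concentration plots; at least 2 independent assays.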

[2] = system: MCF7; assay: Cytotoxicity against human MCF7 cells after 72 hrs by MTT assay; settings: MCF7, 72 h; method in brief: as §1
[3] = system: HeLa; assay: Cytotoxicity against human HeLa cells after 72 hrs by MTT assay; method in brief: as §1
[4] = system: SK-N-SH; assay: Cell cycle arrest in human SK-N-SH cells assessed as G1 phase accumulation
[5] = system: MCF7; assay: Cell cycle arrest in human MCF7 cells assessed as G2 phase accumulation

Row | Compound | IC50 [1] [µM] | IC50 [2] [µM] | IC50 [3] [µM] | Activity [4] | Activity [5]
1 | C[C@@H]1CC[C@@]2(OC1)O[C@H]1C[C@H]3[C@@H]4CC=C5C[C@@H](O[C@@H]6O[C@H](CO)[C@@H](O)[C@H](O)[C@H]6NC(=O)c6ccccc6)CC[C@]5(C)[C@H]4CC[C@]3(C)[C@H]1[C@@H]2C | 14.9 | 19.4 | 18 | Active | Active
2 | C[C@@H]1CC[C@@]2(OC1)O[C@H]1C[C@H]3[C@@H]4CC=C5C[C@@H](O[C@@H]6O[C@H](CO)[C@@H](O)[C@H](O)[C@H]6NC(=O)CCC(=O)O)CC[C@]5(C)[C@H]4CC[C@]3(C)[C@H]1[C@@H]2C | 14.1 | 22 | 13.9 |  | 
3 | CC(=O)N[C@@H](C)C(=O)N[C@H]1[C@H](O[C@H]2CC[C@@]3(C)C(=CC[C@H]4[C@@H]5C[C@@H]6O[C@]7(CC[C@@H](C)CO7)[C@@H](C)[C@@H]6[C@@]5(C)CC[C@@H]43)C2)O[C@H](CO)[C@@H](O)[C@@H]1O | 15.3 | 11 | 20 |  | 
4 | C[C@@H]1CC[C@@]2(OC1)O[C@H]1C[C@H]3[C@@H]4CC=C5C[C@@H](O[C@@H]6O[C@H](CO)[C@@H](O)[C@H](O)[C@H]6NC(=O)CCCCC(=O)O)CC[C@]5(C)[C@H]4CC[C@]3(C)[C@H]1[C@@H]2C | 16.3 | 11.3 | > 20 |  | 
5 | CC(=O)N[C@H]1[C@H](O[C@H]2CC[C@@]3(C)C(=CC[C@H]4[C@@H]5C[C@@H]6O[C@]7(CC[C@@H](C)CO7)[C@@H](C)[C@@H]6[C@@]5(C)CC[C@@H]43)C2)O[C@H](CO)[C@@H](O)[C@@H]1O | 11.6 | 18.3 | 21.5 |  | 
6 | C[C@@H]1CC[C@@]2(OC1)O[C@H]1C[C@H]3[C@@H]4CC=C5C[C@@H](O[C@H]6O[C@@H](CO)[C@H](O)[C@@H](O)[C@@H]6NC(=O)CCCCC(=O)N[C@H]6[C@H](O[C@H]7CC[C@@]8(C)C(=CC[C@H]9[C@@H]%10C[C@@H]%11O[C@]%12(CC[C@@H](C)CO%12)[C@@H](C)[C@@H]%11[C@@]%10(C)CC[C@@H]98)C7)O[C@H](CO)[C@@H](O)[C@@H]6O)CC[C@]5(C)[C@H]4CC[C@]3(C)[C@H]1[C@@H]2C | 19.5 | 19.2 | > 20 |  | 
7 | C[C@@H]1CC[C@@]2(OC1)O[C@H]1C[C@H]3[C@@H]4CC=C5C[C@@H](O[C@@H]6O[C@H](CO)[C@@H](O)[C@H](O)[C@H]6NC(=O)CCCCC6CCSS6)CC[C@]5(C)[C@H]4CC[C@]3(C)[C@H]1[C@@H]2C (stereo partly drawn) [ALPHA LIPOYL] | 4.8 | 6.9 | 7.3 |  | 
